“Also recorded” adds a separate entry of the source.
What was measured:
[1] = tested on: mTAAR7e-YC (mTAAR7e S132Y, S133C); experiment: cellular reporter gene assay, mutant mTAAR7e-YC; type: cell-based, mouse; conditions: mutant versus mTAAR7e; for decreased affinity of mTAAR7e-YC: decrease
[2] = tested on: mTAAR7f-SS (mTAAR7f Y132S, C133S); experiment: cellular reporter gene assay, mutant mTAAR7f-SS; type: cell-based, mouse; conditions: mutant versus mTAAR7f, increase
[3] = tested on: rodents; conditions: carnivore odor; cited from earlier work
[4] = tested on: TAAR4; conditions: cited from earlier work
[5] = tested on: TAAR5; conditions: cited from earlier work
[6] = target: T1, mTAAR7b (Mus musculus, UniProt Q5QD11); experiment: cAMP-dependent CRE-SEAP reporter gene assay in transfected HEK293 cells, mTAAR7b; type: cell-based; conditions: ligand 10 μM
T1 sequence (Q5QD11 1-358): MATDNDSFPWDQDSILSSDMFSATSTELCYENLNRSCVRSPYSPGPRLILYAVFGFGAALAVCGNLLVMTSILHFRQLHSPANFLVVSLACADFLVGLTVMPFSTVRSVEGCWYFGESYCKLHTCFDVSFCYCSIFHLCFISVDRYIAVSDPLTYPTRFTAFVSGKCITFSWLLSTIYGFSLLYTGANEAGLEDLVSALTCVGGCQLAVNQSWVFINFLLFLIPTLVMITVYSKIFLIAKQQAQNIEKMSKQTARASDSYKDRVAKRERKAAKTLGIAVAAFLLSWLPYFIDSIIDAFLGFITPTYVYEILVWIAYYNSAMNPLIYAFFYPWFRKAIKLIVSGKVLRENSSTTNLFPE
Procedure, shortened: (§1)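 HEK293 cells were co-transfected with a TAAR plasmid and a cAMP-dependent secreted alkaline phosphatase reporter (CRE-SEAP). Receptors were expressed both unmodified and as fusions with an N-terminal bovine rhodopsin sequence (Rho tag) that aids surface expression. Transfected cells were incubated with test compound at 10 μM. Secreted phosphatase activity was quantified with a fluorescent substrate as the activation read-out. Triplicates ± s.d.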

[7] = target: T2, rTAAR7b (Rattus norvegicus, UniProt Q923X8); experiment: cAMP-dependent CRE-SEAP reporter gene assay in transfected HEK293 cells, rTAAR7b; type: cell-based; conditions: ligand 10 μM
T2 sequence (Q923X8 1-358): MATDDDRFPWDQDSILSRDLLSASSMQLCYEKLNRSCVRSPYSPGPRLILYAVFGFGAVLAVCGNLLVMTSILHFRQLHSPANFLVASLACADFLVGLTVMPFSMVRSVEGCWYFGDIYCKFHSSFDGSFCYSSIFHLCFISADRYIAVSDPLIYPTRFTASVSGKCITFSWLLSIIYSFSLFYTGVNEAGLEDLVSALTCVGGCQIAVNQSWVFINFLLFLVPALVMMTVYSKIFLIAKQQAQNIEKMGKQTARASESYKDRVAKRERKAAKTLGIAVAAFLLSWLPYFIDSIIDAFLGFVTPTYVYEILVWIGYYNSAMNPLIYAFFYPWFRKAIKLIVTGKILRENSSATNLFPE
Procedure, shortened: as §1

[8] = target: T3, mTAAR7f (Mus musculus, UniProt Q5QD08); experiment: cAMP-dependent CRE-SEAP reporter gene assay in transfected HEK293 cells, mTAAR7f; type: cell-based; conditions: ligand 10 μM
T3 sequence (Q5QD08 1-358): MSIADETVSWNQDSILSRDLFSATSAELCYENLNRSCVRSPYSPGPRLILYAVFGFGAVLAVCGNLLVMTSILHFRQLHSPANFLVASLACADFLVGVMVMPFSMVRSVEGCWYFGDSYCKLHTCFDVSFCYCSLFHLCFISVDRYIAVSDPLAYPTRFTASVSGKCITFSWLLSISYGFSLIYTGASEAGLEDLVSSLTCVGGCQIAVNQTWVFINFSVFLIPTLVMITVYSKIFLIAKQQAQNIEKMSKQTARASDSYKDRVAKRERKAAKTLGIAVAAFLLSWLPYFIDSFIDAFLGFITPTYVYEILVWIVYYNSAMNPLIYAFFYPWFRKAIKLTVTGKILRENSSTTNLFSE
Procedure, shortened: as §1

[9] = target: T4, rTAAR7d (Rattus norvegicus, UniProt Q923X5); experiment: cAMP-dependent CRE-SEAP reporter gene assay in transfected HEK293 cells, rTAAR7d; type: cell-based; conditions: ligand 10 μM
T4 sequence (Q923X5 1-358): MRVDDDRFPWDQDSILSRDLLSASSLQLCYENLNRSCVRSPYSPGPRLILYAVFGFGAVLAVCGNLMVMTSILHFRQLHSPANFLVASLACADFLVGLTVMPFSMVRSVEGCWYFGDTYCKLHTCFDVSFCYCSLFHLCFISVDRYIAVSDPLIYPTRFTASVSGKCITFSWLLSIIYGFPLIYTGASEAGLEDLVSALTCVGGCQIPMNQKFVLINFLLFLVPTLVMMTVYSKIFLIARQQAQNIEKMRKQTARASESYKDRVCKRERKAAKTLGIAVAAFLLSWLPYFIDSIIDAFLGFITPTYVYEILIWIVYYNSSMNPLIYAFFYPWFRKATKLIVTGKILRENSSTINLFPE
Procedure, shortened: as §1

[10] = target: T5, mTAAR7e (Mus musculus, UniProt Q5QD09); experiment: cAMP-dependent CRE-SEAP reporter gene assay in transfected HEK293 cells, mTAAR7e; type: cell-based; conditions: ligand 10 μM
T5 sequence (Q5QD09 1-358): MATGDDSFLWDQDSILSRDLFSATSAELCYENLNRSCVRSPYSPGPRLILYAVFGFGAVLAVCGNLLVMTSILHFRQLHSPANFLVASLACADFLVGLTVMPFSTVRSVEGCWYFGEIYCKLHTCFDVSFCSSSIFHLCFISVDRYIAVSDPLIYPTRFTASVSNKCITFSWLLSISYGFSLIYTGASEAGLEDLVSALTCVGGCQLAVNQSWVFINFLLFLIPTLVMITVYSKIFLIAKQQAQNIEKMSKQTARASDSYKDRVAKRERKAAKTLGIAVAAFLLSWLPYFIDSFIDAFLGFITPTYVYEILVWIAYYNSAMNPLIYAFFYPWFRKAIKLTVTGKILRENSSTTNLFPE
Procedure, shortened: as §1

[11] = target: T6, rTAAR7h (Rattus norvegicus, UniProt Q923Y4); experiment: cAMP-dependent CRE-SEAP reporter gene assay in transfected HEK293 cells, rTAAR7h; type: cell-based; conditions: ligand 10 μM
T6 sequence (Q923Y4 1-358): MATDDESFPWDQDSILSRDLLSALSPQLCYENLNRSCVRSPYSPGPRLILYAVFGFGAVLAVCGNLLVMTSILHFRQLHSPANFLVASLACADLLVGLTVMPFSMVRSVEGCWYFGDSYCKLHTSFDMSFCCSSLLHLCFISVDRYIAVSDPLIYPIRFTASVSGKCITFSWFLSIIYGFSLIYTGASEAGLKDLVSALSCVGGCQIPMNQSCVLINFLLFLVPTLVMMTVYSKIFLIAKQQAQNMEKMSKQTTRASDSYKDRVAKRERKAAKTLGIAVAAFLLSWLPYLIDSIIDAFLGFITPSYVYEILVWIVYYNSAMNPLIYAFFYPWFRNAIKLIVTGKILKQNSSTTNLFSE
Procedure, shortened: as §1

For `COc1ccc2[nH]cc(CCN(C)C)c2c1` [ligand 7, 5-methoxy-N,N-dimethyltryptamine], which “decreased affinity of mTAAR7e-YC” value [1] is on record?
Its value is > 1,000 fold.

And the “increases in affinity of mTAAR7f-SS” value [2]?
Its value is > 1,000 fold.

For `NCCc1ccccc1` [ligand 3, 2-phenylethylamine], which “behavioral effect of odor on rodents” value [3] is on record?
Its value is “repels rodents”.

What about the TAAR4 agonist [4] of the same molecule?
Its TAAR4 agonist is “agonist”.

With `CN(C)C` [ligand 4, trimethylamine] as the molecule, how does the TAAR5 agonist [5] read?
The TAAR5 agonist was “agonist”.

Which “activation of mTAAR7b (reporter response)” value [6] does the source give for `CN(C)C1CCCCC1` [ligand 10, N,N-dimethylcyclohexylamine] here?
Its value is “respond; also recorded: activated”.

What about the “activation of rTAAR7b (reporter response)” value [7] of the same molecule?
The value was “respond; also recorded: activated”.

What about the “activation of mTAAR7f (reporter response)” value [8] of the same molecule?
The value was “respond; also recorded: activated”.

What about the “activation of rTAAR7d (reporter response)” value [9] of the same molecule?
The value was “respond; also recorded: activated”.

And the “enhanced affinity of mTAAR7e-YC” value ([1]; increase)?
The value was > 1,000 fold.

With `CN(C)CCc1ccccc1` [ligand 6, N,N-dimethyl-2-phenylethylamine] as the molecule, how does the “activation of mTAAR7e (reporter response)” value [10] read?
The value was “respond; also recorded: activated”.

What about the “activation of rTAAR7h (reporter response)” value [11] of the same molecule?
The value was “respond; also recorded: activated”.

And the “decreased affinity of mTAAR7e-YC” value [1]?
Its value is > 1,000 fold.

And the “increases in affinity of mTAAR7f-SS” value [2]?
Its value is > 1,000 fold.

— PMC3401279 (ACS Chemical Biology, 2012)
